Values after ≈ are worked out from the molar mass of the structure shown.

What all share (assay type): functional
One test relates to Bacillus subtilis. Put plainly: Antimicrobial activity against Bacillus subtilis CGMCC 1.1162 after 24 hrs by modified microdilution method. Conditions: CGMCC 1.1162, 24 h. Put shortly: (§1)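 Broth microdilution. Compounds were dissolved in 20% DMSO and serially diluted twofold, then mixed with an equal volume of bacteria in Martin's broth (~10^5 CFU/ml). Amikacin sulfate was the positive control and 20% DMSO the negative control. Wells were incubated at 37 °C for 24 h and scored visually for growth. MIC is the lowest concentration inhibiting growth.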
For orientation: Dilution methods test growth across graded concentrations, often in twofold steps.

Another test has as its system Staphylococcus aureus. Briefly: Antimicrobial activity against Staphylococcus aureus CGMCC 1.1361 after 24 hrs by modified microdilution method. The conditions noted are these: CGMCC 1.1361, 24 h. Put shortly: as §1
Another test has as its system Escherichia coli. Put plainly: Antimicrobial activity against Escherichia coli CGMCC 1.1571 after 24 hrs by modified microdilution method. Conditions: CGMCC 1.1571, 24 h. Put shortly: as §1
For another test, the system named is Pseudomonas fluorescens. Put plainly: Antimicrobial activity against Pseudomonas fluorescens CGMCC 1.1828 after 24 hrs by modified microdilution method. The conditions noted are these: CGMCC 1.1828, 24 h. Put shortly: as §1
The next test deals with Trichophyton rubrum. Put plainly: Antimicrobial activity against Trichophyton rubrum ATCC 10218 after 48 hrs by modified microdilution method. Conditions: ATCC 10218, 48 h. In outline:
(§2)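 Fungal MIC by modified microdilution. Twofold serial dilutions of compound in 20% DMSO were combined with an equal volume of inoculum in PD broth (~10^5 CFU/ml). Ketoconazole was the positive control and 20% DMSO the negative control. Plates were incubated 48 h at 28 °C and inspected for growth. MIC is the lowest concentration without visible growth.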

The next test concerns Candida albicans. Briefly: Antimicrobial activity against Candida albicans CGMCC 2.2086 after 48 hrs by modified microdilution method. Conditions: CGMCC 2.2086, 48 h. In outline: as §2
The subject of a further test is Aspergillus niger. Briefly: Antimicrobial activity against Aspergillus niger CGMCC 3.316 after 48 hrs by modified microdilution method. The conditions noted are these: CGMCC 3.316, 48 h. In outline:
as §2

As to `COC(=O)[C@]1(C)CCC[C@]2(C)c3ccc(C(C)C)cc3-c3[nH]c4ccc(F)cc4c3[C@@H]12`, the minimum inhibitory concentration (MIC) – broadly, the smallest concentration in the dilution series that meets the test's criterion for growth inhibition – in the test with Bacillus subtilis was 1.9 mg/L (≈ 4.53 µM); with Staphylococcus aureus, 3.9 mg/L (≈ 9.3 µM); in the test with Escherichia coli, 15.6 mg/L (≈ 37.2 µM); with Pseudomonas fluorescens it was 7.8 mg/L (≈ 18.6 µM); in the test on Trichophyton rubrum it was above 100 mg/L; in the test on Candida albicans it was 62.5 mg/L (≈ 149 µM). Moreover, the MIC against Aspergillus niger is above 100 mg/L.

Consider `COC(=O)[C@]1(C)CCC[C@]2(C)c3ccc(C(C)C)cc3-c3[nH]c4ccc([N+](=O)[O-])cc4c3[C@@H]12`, for which the MIC is 7.8 mg/L (≈ 17.5 µM) in the test with Bacillus subtilis; 7.8 mg/L (≈ 17.5 µM) against Staphylococcus aureus; 15.6 mg/L (≈ 34.9 µM) with Escherichia coli; 15.6 mg/L (≈ 34.9 µM) with Pseudomonas fluorescens; 62.5 mg/L (≈ 140 µM) in the test on Trichophyton rubrum; 31.2 mg/L (≈ 69.9 µM) in the test with Candida albicans. For the same compound, the MIC in the test with Aspergillus niger is above 100 mg/L.

For `NCC[C@H](O)C(=O)N[C@@H]1C[C@H](N)[C@@H](O[C@H]2O[C@H](CN)[C@@H](O)[C@H](O)[C@H]2O)[C@H](O)[C@H]1O[C@H]1O[C@H](CO)[C@@H](O)[C@H](N)[C@H]1O` [AMIKACIN], the minimum inhibitory concentration (MIC) against Bacillus subtilis stood at 0.9 mg/L (≈ 1.54 µM); in the test with Staphylococcus aureus, 0.9 mg/L (≈ 1.54 µM); against Escherichia coli it was 1.9 mg/L (≈ 3.24 µM); in the test on Pseudomonas fluorescens, 0.9 mg/L (≈ 1.54 µM).

As to `COC(=O)[C@]1(C)CCC[C@]2(C)c3ccc(C(C)C)cc3-c3[nH]c4ccc(Cl)cc4c3[C@@H]12`, the minimal inhibitory concentration (MIC) with Bacillus subtilis was 3.9 mg/L (≈ 8.95 µM); against Staphylococcus aureus it was 3.9 mg/L (≈ 8.95 µM); against Escherichia coli, 15.6 mg/L (≈ 35.8 µM); against Pseudomonas fluorescens it was 31.2 mg/L (≈ 71.6 µM); against Trichophyton rubrum, above 100 mg/L; in the test on Candida albicans, above 100 mg/L. The compound further gave an MIC against Aspergillus niger above 100 mg/L.

For the compound `COC(=O)[C@]1(C)CCC[C@]2(C)c3ccc(C(C)C)cc3C(=O)C[C@@H]12`, the MIC with Bacillus subtilis was 31.2 mg/L (≈ 95 µM); with Staphylococcus aureus, 31.2 mg/L (≈ 95 µM); against Escherichia coli, above 100 mg/L; with Pseudomonas fluorescens it was 62.5 mg/L (≈ 190 µM); in the test with Trichophyton rubrum, above 100 mg/L; against Candida albicans it was above 100 mg/L. This compound showed an MIC in the test with Aspergillus niger above 100 mg/L.

Turning to `COC(=O)[C@]1(C)CCC[C@]2(C)c3ccc(C(C)C)cc3-c3[nH]c4ccc(OC)cc4c3[C@@H]12`, the MIC was 62.5 mg/L (≈ 145 µM) with Bacillus subtilis; 31.2 mg/L (≈ 72.3 µM) against Staphylococcus aureus; above 100 mg/L in the test with Escherichia coli; above 100 mg/L in the test on Pseudomonas fluorescens; above 100 mg/L in the test on Trichophyton rubrum; 62.5 mg/L (≈ 145 µM) with Candida albicans. In addition, the MIC with Aspergillus niger is above 100 mg/L.

Regarding `COC(=O)[C@]1(C)CCC[C@]2(C)c3ccc(C(C)C)cc3-c3[nH]c4c(Cl)cccc4c3[C@@H]12`, the MIC was 31.2 mg/L (≈ 71.6 µM) against Bacillus subtilis; 31.2 mg/L (≈ 71.6 µM) in the test with Staphylococcus aureus; above 100 mg/L with Escherichia coli; above 100 mg/L in the test on Pseudomonas fluorescens; above 100 mg/L in the test with Trichophyton rubrum; above 100 mg/L in the test on Candida albicans. The compound also returned a minimal inhibitory concentration (MIC) against Aspergillus niger above 100 mg/L.

Turning to `COC(=O)[C@]1(C)CCC[C@]2(C)c3ccc(C(C)C)cc3-c3[nH]c4ccc(Br)cc4c3[C@@H]12`, the MIC is 15.6 mg/L (≈ 32.5 µM) against Bacillus subtilis; 31.2 mg/L (≈ 64.9 µM) in the test with Staphylococcus aureus; 31.2 mg/L (≈ 64.9 µM) in the test on Escherichia coli; 15.6 mg/L (≈ 32.5 µM) against Pseudomonas fluorescens; above 100 mg/L against Trichophyton rubrum; above 100 mg/L against Candida albicans. Further, the minimal inhibitory concentration (MIC) with Aspergillus niger is above 100 mg/L.

As to `COC(=O)[C@]1(C)CCC[C@]2(C)c3ccc(C(C)C)cc3-c3[nH]c4ccc(C)cc4c3[C@@H]12`, the minimal inhibitory concentration (MIC) in the test on Bacillus subtilis was 31.2 mg/L (≈ 75.1 µM); in the test with Staphylococcus aureus, 62.5 mg/L (≈ 150 µM); with Escherichia coli, above 100 mg/L; against Pseudomonas fluorescens it was 31.2 mg/L (≈ 75.1 µM); against Trichophyton rubrum it was 62.5 mg/L (≈ 150 µM); in the test with Candida albicans, above 100 mg/L. The minimal inhibitory concentration (MIC) with Aspergillus niger is above 100 mg/L.

In the case of `CCOc1ccc2[nH]c3c(c2c1)[C@H]1[C@](C)(C(=O)OC)CCC[C@]1(C)c1ccc(C(C)C)cc1-3`, the minimum inhibitory concentration (MIC) with Bacillus subtilis is 62.5 mg/L (≈ 140 µM); in the test with Staphylococcus aureus, above 100 mg/L; against Escherichia coli it was 62.5 mg/L (≈ 140 µM); with Pseudomonas fluorescens it was 31.2 mg/L (≈ 70 µM); in the test with Trichophyton rubrum, 62.5 mg/L (≈ 140 µM); with Candida albicans, 62.5 mg/L (≈ 140 µM). The MIC with Aspergillus niger is above 100 mg/L.

Take `CC(=O)N1CCN(c2ccc(OCC3COC(Cn4ccnc4)(c4ccc(Cl)cc4Cl)O3)cc2)CC1` (configuration not stated) [KETOCONAZOLE]: the MIC was 3.9 mg/L (≈ 7.34 µM) in the test on Trichophyton rubrum, 3.9 mg/L (≈ 7.34 µM) with Candida albicans and 7.8 mg/L (≈ 14.7 µM) in the test on Aspergillus niger.

Take `COC(=O)[C@]1(C)CCC[C@]2(C)c3ccc(C(C)C)cc3-c3[nH]c4c(C)cccc4c3[C@@H]12`: the MIC in the test with Bacillus subtilis, in the test on Staphylococcus aureus, against Escherichia coli, with Pseudomonas fluorescens, against Trichophyton rubrum and against Candida albicans was above 100 mg/L throughout. In the test with Aspergillus niger, this compound had an MIC above 100 mg/L.

`COC(=O)[C@]1(C)CCC[C@]2(C)c3ccc(C(C)C)cc3-c3[nH]c4c(Br)cccc4c3[C@@H]12`: the MIC with Bacillus subtilis is 62.5 mg/L (≈ 130 µM); with Staphylococcus aureus it was above 100 mg/L; with Escherichia coli it was above 100 mg/L; in the test on Pseudomonas fluorescens, 62.5 mg/L (≈ 130 µM); with Trichophyton rubrum it was above 100 mg/L; against Candida albicans, above 100 mg/L. For the same compound, the MIC with Aspergillus niger was above 100 mg/L.

For the compound `COC(=O)[C@]1(C)CCC[C@]2(C)c3ccc(C(C)C)cc3-c3[nH]c4c(OC)cccc4c3[C@@H]12`, the MIC with Bacillus subtilis is above 100 mg/L; with Staphylococcus aureus, 62.5 mg/L (≈ 145 µM); against Escherichia coli it was above 100 mg/L; in the test on Pseudomonas fluorescens, above 100 mg/L; in the test on Trichophyton rubrum it was above 100 mg/L; in the test on Candida albicans it was above 100 mg/L. The compound also came in with a minimal inhibitory concentration (MIC) against Aspergillus niger above 100 mg/L.

In the case of `COC(=O)[C@]1(C)CCC[C@]2(C)c3ccc(C(C)C)cc3CC[C@@H]12` [METHYL DEHYDROABIETATE], the MIC is above 100 mg/L with Bacillus subtilis; 62.5 mg/L (≈ 199 µM) against Staphylococcus aureus; above 100 mg/L against Escherichia coli; above 100 mg/L against Pseudomonas fluorescens; above 100 mg/L in the test with Trichophyton rubrum; above 100 mg/L with Candida albicans. This compound also showed an MIC against Aspergillus niger above 100 mg/L.

As to `COC(=O)[C@]1(C)CCC[C@]2(C)c3ccc(C(C)C)cc3-c3[nH]c4c(F)cccc4c3[C@@H]12`, the minimum inhibitory concentration (MIC) is 7.8 mg/L (≈ 18.6 µM) against Bacillus subtilis; 31.2 mg/L (≈ 74.4 µM) against Staphylococcus aureus; 31.2 mg/L (≈ 74.4 µM) in the test on Escherichia coli; 15.6 mg/L (≈ 37.2 µM) in the test on Pseudomonas fluorescens; 62.5 mg/L (≈ 149 µM) in the test with Trichophyton rubrum; 31.2 mg/L (≈ 74.4 µM) against Candida albicans. Besides, it took 62.5 mg/L (≈ 149 µM) to inhibit growth against Aspergillus niger (MIC).

With `COC(=O)[C@]1(C)CCC[C@]2(C)c3ccc(C(C)C)cc3-c3[nH]c4ccccc4c3[C@@H]12`, the MIC was 31.2 mg/L (≈ 77.7 µM) in the test on Bacillus subtilis; 62.5 mg/L (≈ 156 µM) in the test on Staphylococcus aureus; above 100 mg/L with Escherichia coli; 62.5 mg/L (≈ 156 µM) against Pseudomonas fluorescens; above 100 mg/L against Trichophyton rubrum; above 100 mg/L against Candida albicans. In the test with Aspergillus niger, the minimal inhibitory concentration (MIC) is above 100 mg/L.

The values are drawn from ChEMBL document CHEMBL1250495, “Synthesis and antimicrobial activities of novel 1H-dibenzo[a,c]carbazoles from dehydroabietic acid” (2010).
